Measurements as given in ChEMBL document CHEMBL1144823, “Blood-brain barrier penetration by two dermorphin tetrapeptide analogues: role of lipophilicity vs structural flexibility” (J Med Chem, 2008).
Activity calls are given as the source filed them. Where a SMILES comes first, the peptide text is derived from it. [ ]: non-standard residue; d: D form. dNMeA = CN[C@H](C)C(=O)O; Sar = CNCC(=O)O

How the values were obtained:
[1] = target: Kappa-type opioid receptor (Cavia porcellus) (UniProt P41144); assay: Displacement of [3H]U-69593 from kappa opioid receptor in guinea pig brain membrane at 10 uM; format: cell membranes
Method in brief: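 Displacement of [³H]U69,593 from guinea pig brain membrane sites, with test concentrations up to 10 µM.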

Rattus norvegicus = organism: Rattus norvegicus; assay: Ratio of IC50 for mu opioid receptor in rat brain to IC50 for delta opioid receptor in rat brain; format: tissue-based
Method in brief: (§1)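 Competitive displacement on rat brain membranes: [³H]naloxone for mu sites and [³H]deltorphin II for delta sites, giving IC50 values. Selectivity is expressed as IC50(mu)/IC50(delta).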

Mu-type opioid receptor [2] = target: Mu-type opioid receptor (Rattus norvegicus, UniProt P33535); assay: Displacement of [3H]naloxone from mu opioid receptor in rat brain membrane; format: cell membranes; method in brief: as §1
[3] = target: Delta-type opioid receptor (Mus musculus, UniProt P32300); assay: Agonist activity at delta opioid receptor in mouse vas deferens; format: functional, tissue-based
Method in brief: (§2)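 Isolated guinea pig ileum and mouse vas deferens preparations. A [Leu⁵]enkephalin standard dose–response curve was run for each ileum and vas preparation. Compound IC50 values were normalized to that standard by a published procedure.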

Mu-type opioid receptor [4] = target: Mu-type opioid receptor (Cavia porcellus, UniProt P97266); assay: Agonist activity at mu opioid receptor in guinea pig ileum; format: functional, tissue-based; method in brief: as §2
[5] = target: Delta-type opioid receptor (Rattus norvegicus, UniProt P33533); assay: Displacement of [3H]deltorphin2 from delta opioid receptor in rat brain membrane; format: cell membranes; method in brief: as §1
Mus musculus [6] = assay: Analgesic activity in C57 mouse at 2 mg/kg, iv after 15 mins by tail flick test; format: functional, organism-based; set-up: dose 2 mg/kg
Method in brief: (§3)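 Male C57 mice (20–25 g) housed in groups of five on a 12 h light-dark cycle. Peptide in saline was injected into the tail vein (10 mL/kg total) and flushed with saline; controls received saline. Warm-water (55 °C) tail-flick test, three trials, 15 s cutoff. %MPE = (post − control)/(cutoff − control) × 100, read at baseline, 5, 15, 30, 60 and 120 min. One-way ANOVA at each time point.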

Mus musculus [7] = assay: Analgesic activity in C57 mouse at 2 mg/kg, iv after 5 mins by tail flick test; format: functional, organism-based; set-up: dose 2 mg/kg; method in brief: as §3

Sequence of Kappa-type opioid receptor (Cavia porcellus) (P41144 whole entry): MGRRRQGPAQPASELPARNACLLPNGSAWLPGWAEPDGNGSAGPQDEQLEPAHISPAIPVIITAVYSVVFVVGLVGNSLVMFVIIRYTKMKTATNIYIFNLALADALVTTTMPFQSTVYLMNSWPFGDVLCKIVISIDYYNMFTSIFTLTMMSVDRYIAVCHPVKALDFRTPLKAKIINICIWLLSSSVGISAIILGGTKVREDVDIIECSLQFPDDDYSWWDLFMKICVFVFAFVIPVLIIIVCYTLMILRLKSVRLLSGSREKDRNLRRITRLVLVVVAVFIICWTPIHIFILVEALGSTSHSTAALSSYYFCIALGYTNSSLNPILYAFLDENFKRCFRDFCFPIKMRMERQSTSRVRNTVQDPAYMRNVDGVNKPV
Sequence of Delta-type opioid receptor (Rattus norvegicus, UniProt P33533) (P33533 whole entry): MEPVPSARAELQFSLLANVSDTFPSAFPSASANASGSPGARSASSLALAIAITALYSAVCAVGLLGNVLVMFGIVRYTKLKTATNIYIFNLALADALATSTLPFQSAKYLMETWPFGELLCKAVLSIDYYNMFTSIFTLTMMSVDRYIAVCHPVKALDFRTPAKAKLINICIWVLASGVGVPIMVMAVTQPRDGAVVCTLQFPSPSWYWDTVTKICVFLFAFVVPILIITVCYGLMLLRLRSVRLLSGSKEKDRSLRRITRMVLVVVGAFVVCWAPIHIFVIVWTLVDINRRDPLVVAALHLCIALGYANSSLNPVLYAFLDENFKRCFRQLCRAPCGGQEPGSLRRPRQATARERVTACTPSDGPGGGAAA
Sequence of Mu-type opioid receptor (Rattus norvegicus, UniProt P33535) (P33535 whole entry): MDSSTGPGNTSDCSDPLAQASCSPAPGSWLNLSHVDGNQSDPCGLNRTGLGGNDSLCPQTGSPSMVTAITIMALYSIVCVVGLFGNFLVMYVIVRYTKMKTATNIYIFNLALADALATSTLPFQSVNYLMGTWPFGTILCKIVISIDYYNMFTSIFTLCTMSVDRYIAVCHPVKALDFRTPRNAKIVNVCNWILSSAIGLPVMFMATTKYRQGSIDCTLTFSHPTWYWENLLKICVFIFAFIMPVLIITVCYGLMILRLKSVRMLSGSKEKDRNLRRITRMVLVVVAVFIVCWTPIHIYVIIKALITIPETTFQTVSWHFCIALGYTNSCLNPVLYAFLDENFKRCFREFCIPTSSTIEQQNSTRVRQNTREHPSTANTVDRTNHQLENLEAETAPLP
Sequence of Delta-type opioid receptor (Mus musculus, UniProt P32300) (P32300 whole entry): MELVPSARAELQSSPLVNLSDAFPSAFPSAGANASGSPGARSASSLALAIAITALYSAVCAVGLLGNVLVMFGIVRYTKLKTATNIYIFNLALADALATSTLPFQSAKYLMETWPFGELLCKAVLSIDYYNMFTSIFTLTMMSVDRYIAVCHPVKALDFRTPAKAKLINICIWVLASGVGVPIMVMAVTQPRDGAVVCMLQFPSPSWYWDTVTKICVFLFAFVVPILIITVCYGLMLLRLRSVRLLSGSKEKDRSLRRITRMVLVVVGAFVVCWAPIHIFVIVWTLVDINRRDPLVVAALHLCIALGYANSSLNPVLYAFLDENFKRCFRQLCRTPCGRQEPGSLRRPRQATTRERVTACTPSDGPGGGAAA
Sequence of Mu-type opioid receptor (Cavia porcellus, UniProt P97266) (P97266 whole entry): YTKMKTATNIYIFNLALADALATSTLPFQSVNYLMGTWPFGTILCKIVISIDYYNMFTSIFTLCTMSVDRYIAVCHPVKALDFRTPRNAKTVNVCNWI

Row | SMILES | Activity [1] | Ratio IC50 (Rattus norvegicus) | IC50 (Mu-type opioid receptor [2]) [µM] | IC50 [3] [µM] | IC50 (Mu-type opioid receptor [4]) [µM] | IC50 [5] [µM] | Activity (Mus musculus [6]) | Activity (Mus musculus [7])
1 | C[C@H](C(=O)N[C@H]1Cc2ccccc2CN(CC(N)=O)C1=O)N1Cc2cc(O)ccc2C[C@H](N)C1=O | inactive | 1.17 | 20.8 | 30.3 | 3.64 | 17.8 | – | –
2 | C[C@H](C(=O)N[C@@H](Cc1ccccc1)C(=O)N(C)CC(N)=O)N(C)C(=O)[C@@H](N)Cc1ccc(O)cc1 (H-Y[dNMeA]F[Sar]-NH2) | inactive | 3.96 | 28.1 | 79.7 | 22 | 7.1 | Active | Active
